Measurements: ChEMBL document CHEMBL1122366, “Potential antiatherosclerotic agents. 3. Substituted benzoic and non benzoic acid analogues of cetaben” (1983)
“And” between values parts separate entries of the source, which are not always exact repeats. Equal values may be shown once.

Columns and labels:
Rattus norvegicus [1] = experiment: In vivo sterol lowering activity at dose of 0.10 % of the diet; format: functional
Procedure, shortened: (§1)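 Normal rats were dosed in the diet. Serum sterol and triglyceride levels were measured and expressed as the mean percent of control values. Significance versus control was reported at p < 0.05, 0.01 and 0.001.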

Rattus norvegicus [2] = experiment: In vivo triglyceride lowering activity dosed at 0.10 % of the diet.; format: functional; procedure, shortened: as §1
Rattus norvegicus [3] = experiment: In vivo sterol lowering activity when dosed as 0.03 % of the diet; format: functional; procedure, shortened: as §1
Rattus norvegicus [4] = experiment: In vivo triglyceride lowering activity when dosed at 0.03 % of the diet; format: functional; procedure, shortened: as §1
Rattus norvegicus [5] = experiment: In vivo triglyceride lowering activity when dosed as 0.01 % of the diet; format: functional; procedure, shortened: as §1
Rattus norvegicus [6] = experiment: In vivo sterol lowering activity when dosed as 0.01 % of the diet; format: functional; procedure, shortened: as §1
[7] = target: T1, Sterol O-acyltransferase 1 (Rattus norvegicus) (UniProt O70536); experiment: In vitro inhibition of acyl coenzyme A:cholesterol acyltransferase; parameters: concentration or dose not given beside the values; conditions: concentration not given here
T1 sequence (whole entry): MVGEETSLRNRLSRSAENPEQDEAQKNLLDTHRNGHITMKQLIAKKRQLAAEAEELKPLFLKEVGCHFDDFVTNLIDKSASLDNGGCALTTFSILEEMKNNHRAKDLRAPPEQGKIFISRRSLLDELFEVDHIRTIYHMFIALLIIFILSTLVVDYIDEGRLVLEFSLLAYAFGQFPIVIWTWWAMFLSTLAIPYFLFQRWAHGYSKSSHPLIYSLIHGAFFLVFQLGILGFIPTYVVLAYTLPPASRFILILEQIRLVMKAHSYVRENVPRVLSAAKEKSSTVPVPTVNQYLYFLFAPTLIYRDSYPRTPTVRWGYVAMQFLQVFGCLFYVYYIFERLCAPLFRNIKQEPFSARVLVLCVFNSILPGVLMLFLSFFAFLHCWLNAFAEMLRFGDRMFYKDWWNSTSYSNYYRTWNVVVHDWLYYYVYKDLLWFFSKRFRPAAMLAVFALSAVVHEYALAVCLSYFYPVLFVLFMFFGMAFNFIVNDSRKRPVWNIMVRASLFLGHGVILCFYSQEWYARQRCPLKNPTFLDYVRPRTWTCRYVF
Procedure, shortened: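 Enzyme fatty acyl-CoA:cholesterol acyltransferase (ACAT), assayed in vitro at a single drug concentration of 5.2 μg/mL. The value is the mean percent inhibition of enzyme activity.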

Row | Compound | serum sterol level, percent of control (Rattus norvegicus [1]) | serum triglyceride, percent of control (Rattus norvegicus [2]) | serum sterol level, percent of control (Rattus norvegicus [3]) | serum triglyceride level, percent of control (Rattus norvegicus [4]) | serum triglyceride level, percent of control (Rattus norvegicus [5]) | serum sterol level, % of control (Rattus norvegicus [6]) | inhibition [7] [%]
1 | CCCCCCCCCCCCCCCCN(C=O)c1ccc(C(=O)OCC)cc1 | 96% | 75% | 117% | 90% | 102% | 101% | 9
2 | CCCCCCCCCCCCCCCCNc1ccc(C(=O)Oc2ccc(Cl)cc2)cc1 | 91% | 83% | <86% | 85% | 91% | 94% | 0
3 | CCCCCCCCCCCCCCCCNc1ccc(CCCC(=O)O)cc1 | 97% | <51% | 95% | <61% | <68% | 100% | < 32
4 | CCCCCCCCCCCCCCCCNc1ccc(C(=O)NS(C)(=O)=O)cc1 | <87% | <54% | <84% | <73% | 77% | 94% | 11
5 | CCCCCCCCCCCCCCCCNc1ccc(C(C)=O)cc1 | 98% | 78% | 119% | 88% | 84% | 129% | 14
6 | CCCCCCCCCCCCCCCCNc1ccc(C(=O)OCC(=O)OC)cc1 | <71% | 74% | <76% | 72% | 79% | 84% | < 24
7 | CCCCCCCCCCCCCCCCNc1ccc(C(=O)O)c(C)c1 | 103% | 105% | 100% | 121% | 112% | 101% | 38
8 | CCCCCCCCCCCCCCCCNc1ccc(C(=O)C[S+](C)[O-])cc1 (stereo not drawn) |  |  | 95% | <55% | <64% | 95% | 6
9 | CCCCCCCCCCCCCCCCNc1ccc(C(=O)O)cc1Br | 93% and 97% | 91% and 100% | 100% and 99% | 96% and 99% | 95% and 104% | 92% and 101% | 
10 | CCCCCCCCCCCCCCCCN(CCCCCCCCCCCCCCCC)c1ccc(C(=O)O)c2ccccc12 | 101% | 112% | 109% | 99% | 100% | 111% | 
11 | CCCCCCCCCCCCCCCCNc1ccc(CO)cc1 | 95% | 91% | 95% | 117% | 110% | 98% | 
12 | CCCCCCCCCCCCCCN(C)c1ccc(C(=O)O)cc1 | 97% | 103% | 94% | 92% | 82% | 97% | 
13 | CCCCCCCCCCCCCCCCNc1ccc(C(=O)OCC(O)CO)cc1.Cl (stereo not drawn) | <69% | <30% | 92% | <49% | 98% | <88% | 
14 | CCCCCCCCCCCCCCCCNc1ccc(C(=O)OCC)cc1C | 103% | 95% | <87% | 94% | 81% | 92% | 
15 | CCCCCCCCCCCCCCCCN(C)c1ccc(C(=O)O)cc1 | 85% | 56% | 92% | <66% | <81% | 85% | 
16 | CCCCCCCCCCCCCCCCNCc1ccc(C(=O)O)cc1 | <88% | 96% | <89% | 91% | 86% | 97% | 
17 | CCCCCCCCCCCCCCCCNc1ccc(C(=O)O)cc1 [CETABEN] | <54% | <31% | <71% | <45% | <71% | <72% | 
18 | CCCCCCCCCCCCCCCCCN(C)c1ccc(C(=O)O)cc1 | 98% | 109% | 98% | 134% | 98% | 97% | 
19 | CCCCCCCCCCCCCCCCNc1ccc(C(=O)OCC(O)CO)cc1 (stereo not drawn) | <71% | <45% | <82% | <67% | <73% | <85% | 
20 | CCCCCCCCCCCCCCCCNc1ccc(C#N)cc1 | 96% | 75% | 92% | 71% | 83% | 86% | 
21 | CCCCCCCCCCCCCCCCCCN(CC)c1ccc(C(=O)O)cc1 | 108% | 103% | 102% | 102% | 85% | 102% | 
22 | CCCCCCCCCCCCCCCCCN(CC)c1ccc(C(=O)O)cc1 | 95% | 106% | 98% | 108% | 126% | 98% | 
